Mdm2 MdmX PPI: human Mdm2/MdmX binding inhibition; 330,000 tested, 3% active; SaOS-2 split-luciferase Mdm2/MdmX complementation, luminescence; O15151+Q00987; inhibition, % at 8 µM;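 active = inhibition of at least 50% at 8 µM in the primary screen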
CHOP UPR activ: activators of apoptotic arm of unfolded protein response (CHOP) | activation, % at 10 µM | CHO-CHOP luciferase reporter, UPR activation, luminescence; percent of tunicamycin response over DMSO baseline | 330,000 tested, 0.34% active;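 active = at 10 µM dose, activation of 40% or more, normalized to positive control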;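 note: 100% = tunicamycin at 10 µg/mL and 0% = DMSO alone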
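Evaluation: % reporter activation, DMSO baseline versus tunicamycin full activation; System: CHO-CHOP luciferase reporter cell line; Input: 500 cells/well; Incubation: 6 h compound treatment, 37 °C; Measured by: Steady-Glo luciferase luminescence; Dosing: one dose, 10 µM in 0.5% DMSO; Buffer or medium: F12 medium, 10% FBS; Benchmarks: positive tunicamycin 10 µg/mL, negative DMSO alone.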
Exocytosis inh: blocks lytic granule exocytosis | TALL-104 LAMP-1 surface exposure, flow cytometry; cells stimulated with thapsigargin and PMA | inhibition, % at 10 µM | 360,000 tested, 0.66% active;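 active = inhibition above about 55%, limit read from the data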
XBP1 UPR activ: adaptive UPR (XBP1) activation. CHO-XBP1 luciferase reporter, IRE1-XBP1 UPR activation, luminescence; percent of tunicamycin response, DMSO as zero. activation, % at 20 µM. 330,000 tested, 0.33% active. AID 463104;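 active = versus positive control, 20 µM dose yields 30% or more activation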;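 note: 100% = tunicamycin at 10 µg/mL and 0% = DMSO only wells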
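Material – CHO cell line with stable XBP1 luciferase reporter · Buffer or medium – F12 plus 10% FBS · Compound – single point, 20 µM final compound, 1% DMSO · Schedule – 16-18 h cell attachment at 37 °C, then 6 h compound exposure · Signal – Steady-Glo luminescence read · Benchmarks – high control tunicamycin 10 µg/mL final, low control DMSO vehicle only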
ABHD5 PLIN5 PPI: inhibitors of human ABHD5-perilipin-5 interaction | Q00G26+Q8WTS1 | Split G. princeps luciferase complementation, luminescence, 4 h | inhibition, % at 4 µM | 360,000 tested, 0.78% active;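 active = inhibition above the mean inhibition across every tested compound plus 3 SD, cut at about 22% in these data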;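 note: 0% = DMSO only wells and the 100% control is not disclosed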
Target sequence (Q00G26 whole entry, looked up): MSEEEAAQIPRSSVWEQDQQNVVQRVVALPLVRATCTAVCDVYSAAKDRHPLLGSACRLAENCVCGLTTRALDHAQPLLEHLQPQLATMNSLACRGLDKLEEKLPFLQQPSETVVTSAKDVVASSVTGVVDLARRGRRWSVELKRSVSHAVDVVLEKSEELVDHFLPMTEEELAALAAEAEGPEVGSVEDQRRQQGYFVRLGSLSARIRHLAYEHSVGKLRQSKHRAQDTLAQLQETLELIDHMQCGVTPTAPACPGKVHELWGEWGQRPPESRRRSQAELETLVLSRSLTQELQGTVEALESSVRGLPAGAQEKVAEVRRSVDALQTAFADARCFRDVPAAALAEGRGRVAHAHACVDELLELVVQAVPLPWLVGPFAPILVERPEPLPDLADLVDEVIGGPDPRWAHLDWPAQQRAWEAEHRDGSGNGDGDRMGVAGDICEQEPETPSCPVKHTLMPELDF
Target sequence (Q8WTS1 whole entry, looked up): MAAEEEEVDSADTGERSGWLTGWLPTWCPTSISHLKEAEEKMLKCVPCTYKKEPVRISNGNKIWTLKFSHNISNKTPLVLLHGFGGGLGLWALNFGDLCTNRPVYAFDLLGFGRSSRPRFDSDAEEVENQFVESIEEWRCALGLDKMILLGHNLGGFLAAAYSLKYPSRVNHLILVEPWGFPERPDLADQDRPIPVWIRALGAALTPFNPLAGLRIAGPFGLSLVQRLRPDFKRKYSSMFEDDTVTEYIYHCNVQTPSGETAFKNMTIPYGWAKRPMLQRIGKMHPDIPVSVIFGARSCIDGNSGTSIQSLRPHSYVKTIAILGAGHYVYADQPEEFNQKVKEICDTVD
Mdm2-MdmX conf: human Mdm2/MdmX binding inhibition, confirmed | shares compounds with Mdm2 MdmX PPI | inhibition, % at 8 µM | luminescent assay | 10,000 tested, 55% active; in the data active = inhibition above about 40%
Full FLuc ctr: full-length luciferase inhibition in Mdm2/MdmX counter-screen; shares compounds with Mdm2 MdmX PPI; SaOS-2 full-length luciferase counterscreen, luminescence; inhibition, % at 8 µM; 6,200 tested, 77% active; AID 504607;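 active = mean inhibition at 8 µM reaching about 37%, which flags the compound as non-specific, limit read from the data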;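 note: p53-null SaOS-2 cells with luciferase driven by a doxycycline-inducible promoter; compound on cells about two nights before reading with doxycycline added after day one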
* = called active by the depositor. Most compounds without a hit are left out; they make up all but 4% or so of the library.

For c1ccc2c(c1)-c1cccc3cccc-2c13 the results were Mdm2 MdmX PPI -4, CHOP UPR activ 2, Exocytosis inh -3, XBP1 UPR activ 1 and ABHD5 PLIN5 PPI 1.
C[C@H]1CCC/C=C/[C@@H]2C[C@H](O)C[C@H]2[C@H](O)/C=C/C(=O)O1 was read as Mdm2 MdmX PPI 97*, CHOP UPR activ 115*, Exocytosis inh 12, XBP1 UPR activ 12, ABHD5 PLIN5 PPI -2, Mdm2-MdmX conf 98* and Full FLuc ctr 48*.
CCOC(=O)[C@]12Cc3cc(C)ccc3[C@H]1N(Cc1ccccc1)C(=O)c1ccccc12 was read as Exocytosis inh -4 and ABHD5 PLIN5 PPI -2.
`COC(=O)C1=C(c2ccccc2OCc2ccccc2)C[C@@H]2CC[C@H]1N2C(=O)NCc1ccc(N(C)C)cc1` gave Mdm2 MdmX PPI 62*, CHOP UPR activ 15, Exocytosis inh 0, XBP1 UPR activ -3, ABHD5 PLIN5 PPI -2 and Mdm2-MdmX conf 1.
CC[n+]1c(/C=C/N(C)c2ccccc2)sc2ccc(Cl)cc21 was read as Mdm2 MdmX PPI 52*, CHOP UPR activ -1, Exocytosis inh -2, XBP1 UPR activ 1, ABHD5 PLIN5 PPI -1 and Mdm2-MdmX conf 31.
`CCN(CC)c1ccc(CC2C(=O)N(C)C(=O)N(C)C2=O)cc1` gave Mdm2 MdmX PPI -20, CHOP UPR activ 3, Exocytosis inh -10, XBP1 UPR activ -2 and ABHD5 PLIN5 PPI -3.
Screening NC(N)=N/N=C/c1cn(-c2ccccc2)nc1-c1cccs1 returned Mdm2 MdmX PPI 99*, CHOP UPR activ 9, Exocytosis inh 5, XBP1 UPR activ 16, ABHD5 PLIN5 PPI 2, Mdm2-MdmX conf 94* and Full FLuc ctr 57*.
Screening Cc1ccc(Cn2nnnc2CN2CCC(n3nnc4cc(C(F)(F)F)ccc43)CC2)cc1 returned Mdm2 MdmX PPI 71*, CHOP UPR activ 1, Exocytosis inh 26, XBP1 UPR activ 2, ABHD5 PLIN5 PPI 6 and Mdm2-MdmX conf 28.
For COc1cc(C)c(CNCCc2c[nH]c3ccccc23)cc1C the results were Mdm2 MdmX PPI 64*, CHOP UPR activ 1, Exocytosis inh 14, XBP1 UPR activ -2, ABHD5 PLIN5 PPI -10 and Mdm2-MdmX conf 33.
For CCOC(=O)c1c(C)n(Cc2ccccc2)c2ccc(OCC(O)CNC(C)(C)C)cc12 (stereo not given) the results were Mdm2 MdmX PPI 51*, CHOP UPR activ 3, Exocytosis inh 27, XBP1 UPR activ 1, ABHD5 PLIN5 PPI 6 and Mdm2-MdmX conf 26.
Screening CCCCCn1c(N)c(C(=O)NCCN2CCOCC2)c2nc3ccccc3nc21 returned Mdm2 MdmX PPI 40, CHOP UPR activ -1, Exocytosis inh 9, XBP1 UPR activ 4 and ABHD5 PLIN5 PPI 5.
Cc1c(NP(=S)(C(C)(C)C)C(C)(C)C)c(=O)n(-c2ccccc2)n1C was read as Mdm2 MdmX PPI -6, CHOP UPR activ 0, Exocytosis inh 1, XBP1 UPR activ -2 and ABHD5 PLIN5 PPI -1.
CCC1C=CC=CC[C@H](C)[C@@H](O)[C@](C)(O)C(=O)[C@@H](C)[C@H](O)[C@@H](C)C(=O)[C@H](C)[C@@H](O)[C@H](C)C=CC(=O)OC2[C@@H](C)C(CC1)OC1(CC[C@@H](C)C(C[C@H](C)O)O1)[C@@H]2C (stereo not given in full) was read as Mdm2 MdmX PPI 100*, CHOP UPR activ 29, XBP1 UPR activ -12, Mdm2-MdmX conf 56* and Full FLuc ctr 50*.
`CN(C)c1ccc(/C=C/C=C/c2sc3ccccc3[n+]2C)cc1` gave Mdm2 MdmX PPI 82*, CHOP UPR activ 4, Exocytosis inh -24, XBP1 UPR activ 4, ABHD5 PLIN5 PPI 5, Mdm2-MdmX conf 62* and Full FLuc ctr 45*.
O=C(c1ccc(CS(=O)(=O)c2ccccc2)o1)N1CCC2(CC1)OCCO2 was read as Mdm2 MdmX PPI 12, CHOP UPR activ 0, Exocytosis inh 44, XBP1 UPR activ -3 and ABHD5 PLIN5 PPI -2.
`O=C(Nc1ccc(Cl)cc1C(=O)c1ccccc1)c1ccco1` gave Mdm2 MdmX PPI 4, CHOP UPR activ 0, Exocytosis inh 44, XBP1 UPR activ 4 and ABHD5 PLIN5 PPI -2.
For CC(=O)c1c(C)n(C2CCCCC2)c2ccc(O)cc12 the results were Mdm2 MdmX PPI 82*, CHOP UPR activ -1, Exocytosis inh -8, XBP1 UPR activ -2, ABHD5 PLIN5 PPI -4, Mdm2-MdmX conf 82* and Full FLuc ctr 48*.
CCCCCSc1cc(OC)c(CCNC)cc1OC was read as Mdm2 MdmX PPI 53*, CHOP UPR activ 1, Exocytosis inh -1, XBP1 UPR activ 0, ABHD5 PLIN5 PPI 3 and Mdm2-MdmX conf 5.
`COc1cc2c(cc1OC)-c1c3c(cc4c1[C@@H](C2)N(C)CC4)OCO3` gave Mdm2 MdmX PPI 54*, CHOP UPR activ -2, Exocytosis inh -1, XBP1 UPR activ -2, ABHD5 PLIN5 PPI 3, Mdm2-MdmX conf 48* and Full FLuc ctr 40*.
For Cc1nn(Cc2ccccc2)c(C)c1C=C1C(=O)NC(=O)NC1=O the results were Mdm2 MdmX PPI 3, CHOP UPR activ 3, Exocytosis inh 2, XBP1 UPR activ 0 and ABHD5 PLIN5 PPI 11.
For Cc1[nH]c2ccc(OC(F)(F)F)cc2c1CCNCc1ccc(Cl)cc1 the results were Mdm2 MdmX PPI 83*, CHOP UPR activ 2, Exocytosis inh 1, XBP1 UPR activ 17, ABHD5 PLIN5 PPI 9, Mdm2-MdmX conf 51* and Full FLuc ctr 48*.
For CCC12CN3CCN(CC(C3)C1O)C2 (stereo not given) the results were Mdm2 MdmX PPI 15, CHOP UPR activ -2, Exocytosis inh 2, XBP1 UPR activ -1 and ABHD5 PLIN5 PPI 3.
For CC(C)CCP(=O)(O)c1ccccc1 the results were Mdm2 MdmX PPI -9, CHOP UPR activ 2, Exocytosis inh 1, XBP1 UPR activ 2 and ABHD5 PLIN5 PPI 0.
